Measurements published in ChEMBL document CHEMBL2311390, “Synthesis and preliminary evaluation of pharmacological properties of some piperazine derivatives of xanthone” (Bioorg Med Chem, 2013).

How the values were obtained:
[1] = target: T1, Adrenergic receptor alpha-1 (Rattus norvegicus, UniProt P15823+P23944+P43140); experiment: Displacement of [3H]-prazosin from alpha1-adrenergic receptor in rat cerebral cortex by liquid scintillation counting; format: tissue-based
T1 sequence (P15823 whole entry): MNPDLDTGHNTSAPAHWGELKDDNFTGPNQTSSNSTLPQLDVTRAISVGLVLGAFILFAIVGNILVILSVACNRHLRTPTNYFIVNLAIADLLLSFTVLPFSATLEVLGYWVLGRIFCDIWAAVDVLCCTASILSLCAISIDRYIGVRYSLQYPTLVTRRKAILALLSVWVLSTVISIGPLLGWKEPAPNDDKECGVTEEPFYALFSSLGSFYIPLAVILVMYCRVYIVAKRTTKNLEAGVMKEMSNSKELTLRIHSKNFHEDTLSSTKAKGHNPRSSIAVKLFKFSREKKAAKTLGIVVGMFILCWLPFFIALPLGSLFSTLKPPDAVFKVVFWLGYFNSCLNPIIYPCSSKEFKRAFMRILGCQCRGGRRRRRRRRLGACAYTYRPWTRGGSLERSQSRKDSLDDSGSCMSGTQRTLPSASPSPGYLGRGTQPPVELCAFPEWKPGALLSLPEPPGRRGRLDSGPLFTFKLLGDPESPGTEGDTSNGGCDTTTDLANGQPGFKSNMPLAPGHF
T1 sequence (P23944 whole entry): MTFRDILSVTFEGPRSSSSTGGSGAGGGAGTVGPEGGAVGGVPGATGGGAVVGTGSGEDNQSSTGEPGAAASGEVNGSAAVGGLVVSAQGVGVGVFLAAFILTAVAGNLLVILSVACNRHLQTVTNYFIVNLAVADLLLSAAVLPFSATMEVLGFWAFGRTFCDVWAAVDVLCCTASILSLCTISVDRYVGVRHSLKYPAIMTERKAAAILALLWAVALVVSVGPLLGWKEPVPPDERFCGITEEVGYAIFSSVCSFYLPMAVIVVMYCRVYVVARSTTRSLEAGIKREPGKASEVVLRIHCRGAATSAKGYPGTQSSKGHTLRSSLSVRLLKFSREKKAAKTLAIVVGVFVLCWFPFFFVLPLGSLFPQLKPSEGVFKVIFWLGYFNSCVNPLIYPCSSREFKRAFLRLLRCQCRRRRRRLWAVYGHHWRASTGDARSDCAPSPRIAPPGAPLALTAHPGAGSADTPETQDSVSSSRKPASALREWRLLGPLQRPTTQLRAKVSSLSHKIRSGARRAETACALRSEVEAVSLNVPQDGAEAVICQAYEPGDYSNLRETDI
T1 sequence (P43140 whole entry): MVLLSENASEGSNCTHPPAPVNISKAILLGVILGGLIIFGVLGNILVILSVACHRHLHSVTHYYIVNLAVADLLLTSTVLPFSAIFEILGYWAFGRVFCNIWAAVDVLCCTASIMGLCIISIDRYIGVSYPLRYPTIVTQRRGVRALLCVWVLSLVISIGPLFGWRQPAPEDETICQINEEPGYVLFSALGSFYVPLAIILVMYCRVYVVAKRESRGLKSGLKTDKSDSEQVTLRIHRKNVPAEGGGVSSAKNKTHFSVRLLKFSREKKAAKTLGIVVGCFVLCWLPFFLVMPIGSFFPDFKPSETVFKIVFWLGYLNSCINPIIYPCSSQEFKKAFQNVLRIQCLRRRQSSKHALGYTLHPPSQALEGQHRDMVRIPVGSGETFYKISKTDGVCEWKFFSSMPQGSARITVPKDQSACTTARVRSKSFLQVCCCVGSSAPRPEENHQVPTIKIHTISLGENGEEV
Summary of the method: (§1)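 Rat cerebral cortex was homogenised in ice-cold 50 mM Tris-HCl pH 7.6 and spun at 20,000 g for 20 min at 0–4 °C, then washed once. Radioligands: [3H]prazosin 0.2 nM for α1, [3H]clonidine 2 nM for α2, [3H]CGP-12177 0.2 nM for β1. Test compounds were run at 7–8 concentrations from 10^-11 to 10^-4 M. Nonspecific binding was defined with phentolamine (α1), clonidine (α2) or propranolol (β1). Counting was by liquid scintillation, in duplicate. Ki was derived by Cheng–Prusoff from 2–3 experiments.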

[2] = target: T2, Adrenergic receptor alpha-2 (Rattus norvegicus, UniProt P22086+P19328+P22909); experiment: Displacement of [3H]clonidine from alpha2-adrenergic receptor in rat cerebral cortex by liquid scintillation counting; format: tissue-based; summary of the method: as §1
T2 sequence (P22086 whole entry): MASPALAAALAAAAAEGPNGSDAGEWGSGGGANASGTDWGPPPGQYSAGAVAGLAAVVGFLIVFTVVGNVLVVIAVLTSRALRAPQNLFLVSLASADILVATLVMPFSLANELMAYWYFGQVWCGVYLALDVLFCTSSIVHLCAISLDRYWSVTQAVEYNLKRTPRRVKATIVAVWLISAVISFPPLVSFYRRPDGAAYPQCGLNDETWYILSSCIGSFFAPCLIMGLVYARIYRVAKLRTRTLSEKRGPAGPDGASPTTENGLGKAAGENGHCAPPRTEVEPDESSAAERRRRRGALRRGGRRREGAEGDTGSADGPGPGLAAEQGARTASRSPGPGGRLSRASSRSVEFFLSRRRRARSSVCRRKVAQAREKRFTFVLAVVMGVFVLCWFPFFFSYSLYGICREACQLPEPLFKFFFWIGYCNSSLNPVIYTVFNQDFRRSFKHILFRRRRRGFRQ
T2 sequence (P19328 whole entry): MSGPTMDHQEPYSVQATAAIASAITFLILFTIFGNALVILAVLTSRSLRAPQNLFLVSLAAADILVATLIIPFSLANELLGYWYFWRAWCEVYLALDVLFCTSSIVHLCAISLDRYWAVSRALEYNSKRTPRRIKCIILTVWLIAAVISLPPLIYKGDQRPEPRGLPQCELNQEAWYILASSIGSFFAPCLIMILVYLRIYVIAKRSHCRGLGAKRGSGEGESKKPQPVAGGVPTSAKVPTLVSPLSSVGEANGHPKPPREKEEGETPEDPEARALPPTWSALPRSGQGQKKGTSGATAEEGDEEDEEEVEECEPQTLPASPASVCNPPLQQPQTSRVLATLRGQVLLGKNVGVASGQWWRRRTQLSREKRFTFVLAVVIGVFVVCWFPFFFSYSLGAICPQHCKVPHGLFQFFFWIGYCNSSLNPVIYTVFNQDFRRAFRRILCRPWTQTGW
T2 sequence (P22909 whole entry): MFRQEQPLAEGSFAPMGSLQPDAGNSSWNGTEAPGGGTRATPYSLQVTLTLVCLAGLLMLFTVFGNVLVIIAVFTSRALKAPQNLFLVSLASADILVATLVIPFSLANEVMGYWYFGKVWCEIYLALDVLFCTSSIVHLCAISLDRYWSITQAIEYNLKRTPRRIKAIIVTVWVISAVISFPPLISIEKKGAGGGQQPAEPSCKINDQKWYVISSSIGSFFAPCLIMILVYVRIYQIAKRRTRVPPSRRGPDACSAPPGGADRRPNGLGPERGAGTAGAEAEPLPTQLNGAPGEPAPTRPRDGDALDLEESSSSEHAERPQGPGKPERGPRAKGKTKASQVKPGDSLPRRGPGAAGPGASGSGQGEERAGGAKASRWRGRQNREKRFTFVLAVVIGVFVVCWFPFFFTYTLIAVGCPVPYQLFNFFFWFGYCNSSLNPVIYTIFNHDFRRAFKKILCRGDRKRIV

SMILES	Ki [1] [nM]	Ki [2] [nM]
Cl.Cl.Cl.O=c1c2ccc(Cl)cc2oc2c(OCC(O)CN3CCN(CCOc4ccccc4)CC3)cccc12 (racemic)	506	450
Cl.Cl.Cl.O=c1c2ccc(Cl)cc2oc2c(OCC(O)CN3CCN(C/C=C/c4ccccc4)CC3)cccc12 (racemic)	1100	3400
Cl.Cl.Cl.O=c1c2ccc(Cl)cc2oc2c(OCC(O)CN3CCN(Cc4ccccc4)CC3)cccc12 (racemic)	614	7700

More lines, now with the values ahead:

Ki [1] [nM]	Ki [2] [nM]	SMILES
50	2100	COc1ccccc1N1CCN(CC(COc2cccc3c(=O)c4ccccc4oc23)OC(C)=O)CC1.Cl (racemic)
4	695	COc1ccccc1N1CCN(CCCOc2cccc3c(=O)c4ccccc4oc23)CC1.Cl
18	4260	COc1ccccc1N1CCN(CC(O)COc2cccc3c(=O)c4ccccc4oc23)CC1.Cl (racemic)
677	634	Cl.Cl.O=c1c2ccccc2oc2c(OCC(O)CN3CCN(C/C=C/c4ccccc4)CC3)cccc12 (racemic)
